Experimental data as given in ChEMBL document CHEMBL1128459, “Characterization of potent and selective antagonists at postsynaptic 5-HT1A receptors in a series of N4-substituted arylpiperazines” (J Med Chem, 1995).

Experiments:
[1] = biological target: D(2) dopamine receptor (Rattus norvegicus) (UniProt P61169); assay: Inhibitory activity against methyl-phenidate-induced gnawing at dopamine receptor D2 in rat
In short: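 Male Wistar rats (200-220 g) received the test drug sc in water (1.0 mL/kg), then methylphenidate 40.0 mg/kg ip 30 min later. Observation began 30 min after that. Gnawing bouts were counted in 10 s per minute (maximum 10) by a blinded observer.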

Rattus norvegicus [2] = species on record: Rattus norvegicus; assay: Maximum antagonist effect (% effect) expressed relative to 8-hydroxy-DPAT (100%); format: functional
In short: (§1)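 In the rat rectal-temperature model (sc dosing, 8-OH-DPAT 0.16 mg/kg sc for antagonism), the maximal percentage of induced hypothermia (agonist) and of block of 8-OH-DPAT hypothermia (antagonist) was recorded. Each value is given with the dose at which it was reached.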

[3] = biological target: T1, 5-hydroxytryptamine receptor 1A (Rattus norvegicus, UniProt P19327); assay: Binding affinity at 5-hydroxytryptamine 1A receptor
T1 sequence (P19327 whole entry): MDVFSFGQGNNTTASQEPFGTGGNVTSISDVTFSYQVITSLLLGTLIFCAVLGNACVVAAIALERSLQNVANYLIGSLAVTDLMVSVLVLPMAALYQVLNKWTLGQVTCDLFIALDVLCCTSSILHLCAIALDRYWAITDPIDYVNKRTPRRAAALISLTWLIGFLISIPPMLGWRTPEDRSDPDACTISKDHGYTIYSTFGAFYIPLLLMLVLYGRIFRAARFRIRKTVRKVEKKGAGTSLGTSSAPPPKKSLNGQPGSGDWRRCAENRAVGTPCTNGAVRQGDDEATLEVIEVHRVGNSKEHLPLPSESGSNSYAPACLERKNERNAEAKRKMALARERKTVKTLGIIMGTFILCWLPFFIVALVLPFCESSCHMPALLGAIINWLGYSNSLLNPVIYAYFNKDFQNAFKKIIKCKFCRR
In short: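 Rat hippocampal membranes (1/100 wt/vol) in 50 mM Tris pH 7.7 with 4 mM CaCl2, 0.1% ascorbic acid and pargyline. Membranes were spun at 25000g, preincubated 30 min at 37 °C and respun, then incubated with 0.4 nM [3H]-8-OH-DPAT for 30 min at 25 °C. 5-HT defined nonspecific binding, and samples were filtered on PEI-soaked GF/B. IC50 came from regression; pKi = −log[IC50/(1+[L]/Kd)].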

Rattus norvegicus [4] = assay: Minimum effective agonist dose administered subcutaneously; format: functional; settings: sc, read-out: MED
In short: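 Male Wistar rats (200-220 g) were given the test drug alone sc in water (1.0 mL/kg), with vehicle reinjected at 30 min. Rectal temperature change from basal was measured 60 min after the first injection. MED for hypothermia was set against vehicle by ANOVA with Dunnett's test, P < 0.05.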

Rattus norvegicus [5] = assay: Compound after subcutaneous administration was evaluated for antagonist activity against hypothermia induced by 8-hydroxy -DPAT in rat; format: functional; settings: sc, read-out: ID50 (the source's name)
In short: (§2)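 Male Wistar rats (200-220 g) had rectal temperature taken, then received the test drug sc in distilled water (1.0 mL/kg). After 30 min they got 8-OH-DPAT 0.16 mg/kg sc, and temperature was remeasured 30 min later. Change from basal was scored.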

Rattus norvegicus [6] = assay: Minimum effective antagonist dose administered subcutaneously; format: functional; settings: sc, read-out: MED; in short: as §2
Rattus norvegicus [7] = species on record: Rattus norvegicus; assay: Maximum agonist effect (% effect) expressed relative to 8-hydroxy-DPAT (100%); format: functional; in short: as §1
[8] = biological target: 5-hydroxytryptamine receptor 1B (Rattus norvegicus, UniProt P28564); assay: Binding affinity at 5-hydroxytryptamine 1B receptor
In short: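 Rat frontal cortex membranes (1/40 wt/vol) were homogenized in 50 mM Tris pH 7.7 with pargyline, 4 mM CaCl2 and 0.1% ascorbic acid, then preincubated for 30 min at 37 °C. Labelled with 2.0 nM [3H]-5-HT, with 100 nM 8-OH-DPAT and 100 nM mesulergine masking 5-HT1A/5-HT2A sites; 5-CT defined nonspecific binding.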

[9] = Ratio of MED (agonist) to that of MED (antagonist) values.; format: functional
In short: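 The MED for inducing hypothermia alone was divided by the MED for blocking 8-OH-DPAT (0.16 mg/kg sc) hypothermia. Both MEDs came from sc dosing in male Wistar rats and were tested against vehicle by ANOVA with Dunnett's test, P < 0.05.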

[10] = biological target: D(2) dopamine receptor (Rattus norvegicus) (UniProt P61169)
[11] = biological target: T2, Adrenergic receptor alpha-1 (Rattus norvegicus, UniProt P15823+P23944+P43140); assay: In vitro binding affinity towards Alpha-1 adrenergic receptor in rat cortex was determined using [3H]prazosin as radioligand
T2 sequence (P15823 whole entry): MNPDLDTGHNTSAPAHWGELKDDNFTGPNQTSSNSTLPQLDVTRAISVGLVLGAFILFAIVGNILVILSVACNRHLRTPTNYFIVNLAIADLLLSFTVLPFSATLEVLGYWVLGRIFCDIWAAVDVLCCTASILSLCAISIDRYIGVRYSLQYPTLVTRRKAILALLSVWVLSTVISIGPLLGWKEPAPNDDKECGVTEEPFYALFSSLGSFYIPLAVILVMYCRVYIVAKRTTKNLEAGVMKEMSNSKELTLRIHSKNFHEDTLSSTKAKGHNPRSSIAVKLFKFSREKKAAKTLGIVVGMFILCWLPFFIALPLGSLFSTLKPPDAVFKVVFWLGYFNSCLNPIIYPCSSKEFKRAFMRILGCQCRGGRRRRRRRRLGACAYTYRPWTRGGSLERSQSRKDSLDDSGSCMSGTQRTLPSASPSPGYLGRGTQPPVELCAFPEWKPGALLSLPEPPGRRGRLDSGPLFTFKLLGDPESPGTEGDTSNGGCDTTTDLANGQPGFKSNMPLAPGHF
T2 sequence (P23944 whole entry): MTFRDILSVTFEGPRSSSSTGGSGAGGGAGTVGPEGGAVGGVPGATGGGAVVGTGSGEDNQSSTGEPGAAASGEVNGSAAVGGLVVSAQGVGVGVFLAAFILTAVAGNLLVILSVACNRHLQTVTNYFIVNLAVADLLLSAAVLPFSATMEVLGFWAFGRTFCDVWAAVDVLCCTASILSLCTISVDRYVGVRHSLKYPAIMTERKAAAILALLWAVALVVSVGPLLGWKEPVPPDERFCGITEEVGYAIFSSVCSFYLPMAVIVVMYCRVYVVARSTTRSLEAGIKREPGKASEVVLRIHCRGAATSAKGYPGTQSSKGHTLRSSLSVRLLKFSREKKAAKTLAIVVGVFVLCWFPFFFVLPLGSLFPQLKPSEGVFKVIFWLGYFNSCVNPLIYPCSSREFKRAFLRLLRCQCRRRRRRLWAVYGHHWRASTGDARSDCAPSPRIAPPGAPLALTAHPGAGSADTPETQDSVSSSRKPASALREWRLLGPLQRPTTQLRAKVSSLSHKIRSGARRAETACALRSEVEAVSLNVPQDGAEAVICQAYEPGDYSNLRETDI
T2 sequence (P43140 whole entry): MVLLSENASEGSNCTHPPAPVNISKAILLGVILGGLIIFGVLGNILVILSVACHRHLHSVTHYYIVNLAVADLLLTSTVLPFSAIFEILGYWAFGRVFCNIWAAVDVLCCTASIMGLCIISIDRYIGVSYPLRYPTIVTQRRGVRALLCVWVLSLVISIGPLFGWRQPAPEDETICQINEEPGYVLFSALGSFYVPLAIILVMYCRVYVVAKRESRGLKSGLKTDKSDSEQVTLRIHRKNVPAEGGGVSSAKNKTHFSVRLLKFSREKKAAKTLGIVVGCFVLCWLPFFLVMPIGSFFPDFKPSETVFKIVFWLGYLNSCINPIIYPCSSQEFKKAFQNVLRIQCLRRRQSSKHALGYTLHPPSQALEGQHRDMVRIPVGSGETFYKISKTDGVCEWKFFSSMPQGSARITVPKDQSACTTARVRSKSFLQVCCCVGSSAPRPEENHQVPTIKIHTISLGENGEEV
In short: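 Rat frontal cortex membranes (1/80 wt/vol), no preincubation, in 50 mM Tris pH 7.6 with 4 mM CaCl2 and 0.1% ascorbic acid. Ligand 0.2 nM [3H]prazosin, with phentolamine for nonspecific binding. Incubation 60 min at 25 °C, then filtration. IC50 obtained by regression and converted to pKi with radioligand Kd from saturation experiments.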

D(2) dopamine receptor [12] = biological target: T3, D(2) dopamine receptor (Rattus norvegicus, UniProt P61169); assay: In vitro binding affinity towards Dopamine receptor D2 in rat striatum was determined using [3H]-spiperone as radioligand; format: tissue-based
In short: (§3)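 Rat striatal membranes (1/300 wt/vol), no preincubation, in 50 mM Tris pH 7.4 with CaCl2, ascorbic acid, 5 mM KCl, 1 mM MgCl2 and 120 mM NaCl. Ligand 0.2 nM [3H]spiperone, with 100 nM ketanserin masking 5-HT2A sites; raclopride defined nonspecific binding. Incubation 30 min at 37 °C, then filtration. pKi derived from regression-based IC50.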

[13] = biological target: Serotonin 1a (5-HT1a) receptor/Adrenergic receptor alpha-1 (Rattus norvegicus) (UniProt P15823+P23944+P43140+P19327); assay: Ki ratio measured as the Ki values of alpha-1 adrenergic receptor to that of 5-hydroxytryptamine 1A receptor; format: protein assay
D(2) dopamine receptor [14] = biological target: T3, D(2) dopamine receptor; assay: In vitro binding affinity towards Dopamine receptor D2 in rat striatum was determined using [3H]spiperone as radioligand; format: tissue-based; in short: as §3
D(2) dopamine receptor [15] = biological target: T3, D(2) dopamine receptor; assay: In vitro binding affinity towards dopamine D2 receptor in rat striatum was determined using [3H]-spiperone as radioligand; format: tissue-based; in short: as §3
[16] = biological target: 5-hydroxytryptamine receptor 1A (Rattus norvegicus) (UniProt P19327); assay: Ki ratio measured as the Ki values of dopamine receptor to that of 5-hydroxytryptamine 1A receptor

5-hydroxytryptamine receptor 1B, sequence (P28564 whole entry): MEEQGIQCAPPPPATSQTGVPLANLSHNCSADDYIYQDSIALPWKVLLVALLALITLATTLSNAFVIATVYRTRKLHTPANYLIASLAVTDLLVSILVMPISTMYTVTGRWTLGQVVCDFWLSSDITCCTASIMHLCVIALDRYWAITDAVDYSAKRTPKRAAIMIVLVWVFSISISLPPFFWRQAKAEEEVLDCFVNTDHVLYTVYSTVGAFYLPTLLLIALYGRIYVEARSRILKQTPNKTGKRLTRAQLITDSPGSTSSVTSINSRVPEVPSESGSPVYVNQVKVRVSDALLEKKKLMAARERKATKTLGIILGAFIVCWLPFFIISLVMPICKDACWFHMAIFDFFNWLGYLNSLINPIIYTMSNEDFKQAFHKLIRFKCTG
T3 sequence (P61169 whole entry): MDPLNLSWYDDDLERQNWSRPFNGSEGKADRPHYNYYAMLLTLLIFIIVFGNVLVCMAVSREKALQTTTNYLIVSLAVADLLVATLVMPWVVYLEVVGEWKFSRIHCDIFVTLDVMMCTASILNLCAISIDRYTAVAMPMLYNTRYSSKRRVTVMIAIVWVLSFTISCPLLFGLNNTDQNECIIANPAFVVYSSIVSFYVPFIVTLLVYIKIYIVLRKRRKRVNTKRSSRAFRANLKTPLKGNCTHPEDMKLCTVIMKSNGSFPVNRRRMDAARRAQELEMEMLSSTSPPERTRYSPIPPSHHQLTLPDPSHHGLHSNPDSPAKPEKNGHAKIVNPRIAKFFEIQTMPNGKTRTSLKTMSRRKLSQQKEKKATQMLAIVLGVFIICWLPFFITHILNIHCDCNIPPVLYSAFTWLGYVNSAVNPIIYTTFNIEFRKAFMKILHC
D(2) dopamine receptor (Rattus norvegicus), sequence (P61169 whole entry): as above

SMILES	ID50 [1]	Max effect (Rattus norvegicus [2])	Ki [3]	minimal effective dose (Rattus norvegicus [4])	ED50 (Rattus norvegicus [5])	minimal effective dose (Rattus norvegicus [6])	Max effect (Rattus norvegicus [7])	Ki [8]	Ratio [9]	ID50 [10]	Log Ki [11]	Ki (D(2) dopamine receptor [12])	Ki ratio [13]	Ki (D(2) dopamine receptor [14])	Ki (D(2) dopamine receptor [15])	Ki ratio [16]
c1ccc2c(c1)CC2CCN1CCN(c2cccc3ccoc23)CC1 (stereo not given)	> 40 mg/kg	91%	1.41 nM	> 40 mg/kg	1.12 mg/kg	1.25 mg/kg	21%	1510 nM	> 32							
COc1ccccc1N1CCN(C[C@@H](C(=O)NC(C)(C)C)c2ccccc2)CC1		73%		40 mg/kg	2.45 mg/kg	2.5 mg/kg	50%	> 10000 nM	16	> 40 mg/kg	-5.94	389 nM	35.6			
c1ccc2c(c1)CCC2CCN1CCN(c2cccc3c2OCCO3)CC1 (stereo not given)	> 40 mg/kg	94%	1.58 nM	> 40 mg/kg	1.29 mg/kg	0.63 mg/kg	19%		> 63.5							
COc1ccccc1N1CCN(CCCCN2C(=O)c3ccccc3C2=O)CC1 [NAN-190]		56%		5 mg/kg	97 mg/kg	0.63 mg/kg	100%			10 mg/kg				31.6 nM		
COc1cc2c(cc1OC)C(CCN1CCN(c3cccc4c3OCCO4)CC1)CC2 (stereo not given)		84%	1.58 nM	> 40 mg/kg	0.86 mg/kg	2.5 mg/kg	12%	676 nM	> 16	40 mg/kg	-7.81		9.8		132 nM	
c1ccc2c(c1)CC2CCCCN1CCN(c2cccc3c2OCCO3)CC1 (stereo not given)		88%	1.29 nM	> 10 mg/kg	1.43 mg/kg	5 mg/kg	0%	631 nM	> 2	> 40 mg/kg	-7.56		17.8	19.5 nM		12.5
c1ccc2c(c1)CC2CCN1CCN(c2cccc3c2OCCO3)CC1 (stereo not given)		76%	0.589 nM	40 mg/kg	0.65 mg/kg	1.25 mg/kg	32%		32	> 40 mg/kg	-7.66	49 nM	35.4			
c1ccc2c(c1)CC(N1CCN(c3cccc4c3OCCO4)CC1)C2		95%		20 mg/kg	1.4 mg/kg	0.63 mg/kg	46%	1780 nM	31.7	> 40 mg/kg	-6.84	347 nM	81			
c1ccc2c(c1)CCC2CN1CCN(c2cccc3c2OCCO3)CC1 (stereo not given)		63%	1.74 nM	10 mg/kg	1.32 mg/kg	0.63 mg/kg	43%	200 nM	15.8	> 40 mg/kg	-7.75	41.7 nM	18.6			43.6
c1ccc2c(c1)CC2CCCN1CCN(c2cccc3ccoc23)CC1 (stereo not given)	40 mg/kg	47%	2.82 nM	10 mg/kg	2.5 mg/kg	2.5 mg/kg	46%	1410 nM	4							
c1ccc2c(c1)CC(N1CCN(c3cccc4c3OCCCO4)CC1)C2		51%		10 mg/kg	5.18 mg/kg	5 mg/kg	72%	1410 nM	2	> 40 mg/kg	-6.68		55	195 nM		
